Data set [1] relates to Cryptococcus neoformans. Kind of data set: Antimicrobial activity against Cryptococcus neoformans 32609 after 72 hrs by serial dilution method. It is filed as functional. Particulars: Cryptococcus neoformans, 32609, 72 h. An outline of the steps: (§1)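 Broth serial dilution MIC in 96-well plates following NCCLS/CLSI methods. Compounds were dissolved in DMSO and serially diluted in growth medium, with incubation at 35 °C. […] C. parapsilosis 22019 served as the quality-control strain in each assay.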

The test system of data set [2] is Candida albicans. Kind of data set: Antimicrobial activity against Candida albicans Y0109 after 24 hrs by serial dilution method. It counts as functional. As to conditions: Y0109, 24 h. In short, it runs like this:
as §1

Data set [3] relates to Candida albicans. The data set can be described thus: Antimicrobial activity against Candida albicans SC5314 after 24 hrs by serial dilution method. It is filed as functional. As to conditions: SC5314, 24 h. An outline of the steps:
as §1

The subject of data set [4] is Nakaseomyces glabratus. The data set can be described thus: Antimicrobial activity against Candida glabrata 537 after 24 hrs by serial dilution method. Particulars: Nakaseomyces glabratus, 537, 24 h. It is filed as functional. In short, it runs like this:
as §1

Data set [5] relates to Aspergillus fumigatus. The data set can be described thus: Antimicrobial activity against Aspergillus fumigatus 7544 after 48 hrs by serial dilution method. It is filed as functional. Particulars: Aspergillus fumigatus, 7544, 48 h. An outline of the steps:
as §1

Data set [6] relates to Candida parapsilosis. The data set can be described thus: Antimicrobial activity against Candida parapsilosis 22019 after 24 hrs by serial dilution method. It counts as functional. Particulars: Lodderomyces parapsilosis, 22019, 24 h. In short, it runs like this:
as §1

Data set [7] can be described thus: Aqueous solubility of the compound in phosphate buffer at pH 7.4. It counts as physicochemical. In short, it runs like this: (§2)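 Excess solid was stirred for 3 h in pH 1.2 hydrochloric acid or pH 7.4 phosphate buffer, then filtered through 0.45 μm. Absorbance at the UV maximum was compared with a methanol standard, C′ = A′C/A, with values reported in mg/mL. Determined at 30 °C; mean ± SD, n = 3.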

Data set [8] can be described thus: Aqueous solubility of the compound in hydrochloric acid solution at pH 1.2. It counts as physicochemical. In short, it runs like this:
as §2

Data set [9] has as its system Candida albicans. Kind of data set: Antimicrobial activity against fluconazole-resistant Candida albicans J18 after 24 hrs by serial dilution method. As to conditions: J18, 24 h. It counts as functional. In short, it runs like this: (§3)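 Broth serial-dilution MIC in 96-well plates following NCCLS guidance. Compounds were dissolved in DMSO and serially diluted in growth medium. Clinical isolates came from a hospital collection. […] C. parapsilosis ATCC 22019 served as the quality-control strain in each assay.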

In data set [10] the test system is Candida albicans. The data set can be described thus: Antimicrobial activity against fluconazole-resistant Candida albicans J38 after 24 hrs by serial dilution method. Particulars: J38, 24 h. It is filed as functional. An outline of the steps:
as §3

Data set [11] has as its system Candida albicans. The data set can be described thus: Antimicrobial activity against fluconazole-resistant Candida albicans 103 after 24 hrs by serial dilution method. As to conditions: Candida albicans, 103, 24 h. It is filed as functional. In short, it runs like this:
as §3

Data set [12] concerns Candida albicans. The data set can be described thus: Antimicrobial activity against fluconazole-resistant Candida albicans J28 after 24 hrs by serial dilution method. It counts as functional. Particulars: J28, 24 h. In short, it runs like this: as §3
In data set [13] the test system is Candida albicans. Kind of data set: Antimicrobial activity against fluconazole-resistant Candida albicans 100 after 24 hrs by serial dilution method. It is filed as functional. As to conditions: Candida albicans, 100, 24 h. In short, it runs like this:
as §3

Values after ≈ are worked out from the molar mass of the structure shown.

On to `C[C@@H](N1CCc2cc(-c3cncnc3)sc2C1)[C@](O)(Cn1cncn1)c1ccc(F)cc1F`, for which the MIC came out at 0.5 µg/mL (≈ 1.07 µM) in data set [1]; 0.25 µg/mL (≈ 0.534 µM) in data set [2]; 0.5 µg/mL (≈ 1.07 µM) in data set [3]; 1 µg/mL (≈ 2.13 µM) in data set [4]; 16 µg/mL (≈ 34.1 µM) in [5]; 0.5 µg/mL (≈ 1.07 µM) in data set [6].
For `C[C@@H](N1CCc2cc(-c3ccc(C#N)nc3)sc2C1)[C@](O)(Cn1cncn1)c1ccc(F)cc1F`, the MIC is 4 µg/mL (≈ 8.12 µM) in data set [1]; 4 µg/mL (≈ 8.12 µM) in [2]; 2 µg/mL (≈ 4.06 µM) in data set [3]; 4 µg/mL (≈ 8.12 µM) in [4]; 32 µg/mL (≈ 65 µM) in data set [5]; 4 µg/mL (≈ 8.12 µM) in data set [6].
Regarding `C[C@@H](N1CCc2nc(-c3cncnc3)sc2C1)[C@](O)(Cn1cncn1)c1ccc(F)cc1F.Cl`, in data set [7], the solubility was 14800 µg/mL.
Same read-out and setting: with `CS(=O)(=O)O.C[C@@H](N1CCc2nc(-c3cncnc3)sc2C1)[C@](O)(Cn1cncn1)c1ccc(F)cc1F` the figure was 12000 µg/mL; with `C[C@@H](N1CCc2nc(-c3cncnc3)sc2C1)[C@](O)(Cn1cncn1)c1ccc(F)cc1F.Cc1ccc(S(=O)(=O)O)cc1`, 5800 µg/mL; with `C[C@@H](N1CCc2nc(-c3cncnc3)sc2C1)[C@](O)(Cn1cncn1)c1ccc(F)cc1F.O=S(=O)(O)O`, 108000 µg/mL.
Take `Br.C[C@@H](N1CCc2nc(-c3cncnc3)sc2C1)[C@](O)(Cn1cncn1)c1ccc(F)cc1F`: the solubility in [7] came out at 12100 µg/mL.
In [7], `C[C@@H](N1CCc2nc(-c3cncnc3)sc2C1)[C@](O)(Cn1cncn1)c1ccc(F)cc1F.O=P(O)(O)O` yielded a solubility of 8330 µg/mL.
Take `C[C@@H](n1cnc2cc(Cl)ccc2c1=O)[C@](O)(Cn1cncn1)c1ccc(F)cc1F` [ALBACONAZOLE]: the solubility in data set [8] came to 1 µg/mL (≈ 2.32 µM). For the same molecule, the minimal inhibitory concentration (MIC) was above 16 µg/mL in data set [9]; at most 0.0312 µg/mL in data set [10]; at most 0.0312 µg/mL in data set [1]; at most 0.0312 µg/mL in [2]; 0.0078 µg/mL (≈ 0.0181 µM) in data set [3]; at most 0.0312 µg/mL in data set [4]. In addition, the minimum inhibitory concentration (MIC) is 4 µg/mL (≈ 9.26 µM) in data set [11]; 0.5 µg/mL (≈ 1.16 µM) in [5]; 0.0156 µg/mL (≈ 0.0361 µM) in data set [6]; at most 0.0312 µg/mL in data set [12]; 8 µg/mL (≈ 18.5 µM) in [13].
Take `C[C@@H]1[C@H](O)[C@@H](C)/C=C/C=C/C=C/C=C/C=C/C=C/C=C/[C@H](O[C@@H]2O[C@H](C)[C@@H](O)[C@H](N)[C@@H]2O)C[C@@H]2O[C@](O)(C[C@@H](O)C[C@@H](O)[C@H](O)CC[C@@H](O)C[C@@H](O)CC(=O)O[C@H]1C)C[C@H](O)[C@H]2C(=O)O` [AMPHOTERICIN B]: the MIC came to 1 µg/mL (≈ 1.08 µM) in data set [1]; 1 µg/mL (≈ 1.08 µM) in data set [2]; 1 µg/mL (≈ 1.08 µM) in data set [3]; 0.5 µg/mL (≈ 0.541 µM) in [4]; 4 µg/mL (≈ 4.33 µM) in data set [5]; 0.5 µg/mL (≈ 0.541 µM) in data set [6].
In [8], `C[C@@H](c1nc(-c2ccc(C#N)cc2)cs1)[C@](O)(Cn1cncn1)c1ccc(F)cc1F` [RAVUCONAZOLE] returned a solubility of 3 µg/mL (≈ 6.86 µM). Moreover, the MIC in data set [1] was at most 0.0625 µg/mL; in [2], 0.0625 µg/mL (≈ 0.143 µM); in data set [3], 0.0625 µg/mL (≈ 0.143 µM); in data set [4], at most 0.125 µg/mL; in data set [5], 1 µg/mL (≈ 2.29 µM); in data set [6] it was 0.125 µg/mL (≈ 0.286 µM).
`C[C@@H](c1ncncc1F)[C@](O)(Cn1cncn1)c1ccc(F)cc1F` [VORICONAZOLE]: the results for the solubility in data set [8] and in [7] were 1260 µg/mL (≈ 3620 µM) and 682 µg/mL (≈ 1950 µM), respectively. The MIC in data set [9] was above 16 µg/mL; in data set [10] it was 0.0625 µg/mL (≈ 0.179 µM); in data set [1], 0.0625 µg/mL (≈ 0.179 µM); in [2] it was 0.0625 µg/mL (≈ 0.179 µM); in [3], at most 0.0625 µg/mL; in data set [4], at most 0.125 µg/mL. For the same molecule, the MIC was above 16 µg/mL in data set [11]; 2 µg/mL (≈ 5.73 µM) in [5]; 0.125 µg/mL (≈ 0.358 µM) in data set [6]; 0.0625 µg/mL (≈ 0.179 µM) in [12]; above 16 µg/mL in data set [13].

Broadly, the MIC is the lowest concentration that inhibits growth of the organism. One may read the solubility as the concentration that dissolves in the medium under given conditions. A lower solubility goes with little dissolved substance.

The values above are taken from ChEMBL document CHEMBL3259614, “Design, synthesis, and structure-activity relationship studies of novel fused heterocycles-linked triazoles with good activity and water solubility” (J Med Chem, 2014).
